From ChEMBL document CHEMBL4052816, “Development of Clickable Monophosphoryl Lipid A Derivatives toward Semisynthetic Conjugates with Tumor-Associated Carbohydrate Antigens” (J Med Chem, 2017)
Activity calls are given as the source filed them. The rule behind the calls is not given here.

What was measured:
[1] = system: BMDM; experiment: Immunostimulatory activity in C57BL/6 mouse BMDM assessed as increase in MHC-class 2 production at 20 ug/ml after 6 to 72 hrs by flow cytometric method; assay type: functional, cell-based
Method in brief: (§1)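 C57BL/6 BMDM (0.5 × 10^6/well) were stimulated with compound at 20 μg/mL for 6, 24, 48 and 72 h. Cells were then stained with phycoerythrin-conjugated anti-CD40, anti-CD80 or anti-CD86, plus allophycocyanin-conjugated anti-MHC class II. Isotype antibodies set nonspecific binding, and cells were analysed by flow cytometry. Three independent experiments were run.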

[2] = system: THP-1; experiment: Immunostimulatory activity in human THP1 cells assessed as increase in IFN-gamma production at 20 ug/ml after 6 to 72 hrs by immunoassay; assay type: functional, cell-based
Method in brief: (§2)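 THP-1 cells (0.5 × 10^6/well) were grown in RPMI/10% FBS for 24 h, then given fresh medium containing compound at 20 μg/mL for 6, 24, 48 and 72 h. Cell-free supernatants were assayed for IL-8 and IL-6 by ELISA, and for IL-10, IFN-γ and TNF-α by a human Th1/Th2 multiplex bead immunoassay. Results were pooled from three independent experiments, means ± SD.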

[3] = system: BMDM; experiment: Immunostimulatory activity in C57BL/6 mouse BMDM assessed as increase in CD86 production at 20 ug/ml after 6 to 72 hrs by flow cytometric method; assay type: functional, cell-based; method in brief: as §1
[4] = system: THP-1; experiment: Immunostimulatory activity in human THP1 cells assessed as increase in IL-8 production at 20 ug/ml after 6 to 72 hrs by ELISA; assay type: functional, cell-based; method in brief: as §2
[5] = system: THP-1; experiment: Immunostimulatory activity in human THP1 cells assessed as increase in IL-10 production at 20 ug/ml after 6 to 72 hrs by immunoassay; assay type: functional, cell-based; method in brief: as §2
[6] = system: BMDM; experiment: Immunostimulatory activity in C57BL/6 mouse BMDM assessed as increase in CD80 production at 20 ug/ml after 6 to 72 hrs by flow cytometric method; assay type: functional, cell-based; method in brief: as §1
[7] = system: BMDM; experiment: Immunostimulatory activity in C57BL/6 mouse BMDM assessed as increase in CD40 production at 20 ug/ml after 6 to 72 hrs by flow cytometric method; assay type: functional, cell-based; method in brief: as §1
[8] = system: THP-1; experiment: Cytotoxicity against human THP1 cells assessed as decrease in cell viability at 0.1 to 20 ug/ml after 6 to 48 hrs by SRB assay; assay type: cell-based
Method in brief: (§3)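 THP-1 cells and C57BL/6 wild-type bone marrow-derived macrophages were kept in RPMI with 10% FBS, penicillin and streptomycin at 37 °C and 5% CO2. BMDM medium also contained gentamycin. Cells were exposed to compound at 20, 10, 1 and 0.1 μg/mL, and viability was read with a colorimetric assay.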

[9] = system: BMDM; experiment: Immunostimulatory activity in C57BL/6 mouse BMDM assessed as increase in IL-4 production at 20 ug/ml after 6 to 72 hrs by immunoassay; assay type: functional, cell-based
Method in brief: (§4)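 Bone marrow macrophages from wild-type C57BL/6 mice (0.5 × 10^6/well) were grown for 24 h, then given fresh medium containing compound at 20 μg/mL for 6, 24, 48 and 72 h. Three independent experiments were run, means ± SD.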

[10] = system: BMDM; experiment: Immunostimulatory activity in C57BL/6 mouse BMDM assessed as increase in IL-5 production at 20 ug/ml after 6 to 72 hrs by immunoassay; assay type: functional, cell-based; method in brief: as §4
[11] = system: BMDM; experiment: Immunostimulatory activity in C57BL/6 mouse BMDM assessed as increase in IL-12 production at 20 ug/ml after 6 to 72 hrs by immunoassay; assay type: functional, cell-based; method in brief: as §4
[12] = system: THP-1; experiment: Immunostimulatory activity in human THP1 cells assessed as increase in TNF-alpha production at 20 ug/ml after 6 to 72 hrs by immunoassay; assay type: functional, cell-based; method in brief: as §2
[13] = system: BMDM; experiment: Immunostimulatory activity in C57BL/6 mouse BMDM assessed as increase in IL-10 production at 20 ug/ml after 6 to 72 hrs by immunoassay; assay type: functional, cell-based; method in brief: as §4
[14] = system: BMDM; experiment: Immunostimulatory activity in C57BL/6 mouse BMDM assessed as increase in IL-2 production at 20 ug/ml after 6 to 72 hrs by immunoassay; assay type: functional, cell-based; method in brief: as §4
[15] = system: BMDM; experiment: Immunostimulatory activity in C57BL/6 mouse BMDM assessed as increase in IFN-gamma production at 20 ug/ml after 6 to 72 hrs by immunoassay; assay type: functional, cell-based; method in brief: as §4
[16] = system: BMDM; experiment: Immunostimulatory activity in C57BL/6 mouse BMDM assessed as increase in GM-CSF production at 20 ug/ml after 6 to 72 hrs by immunoassay; assay type: functional, cell-based; method in brief: as §4
[17] = system: BMDM; experiment: Immunostimulatory activity in C57BL/6 mouse BMDM assessed as increase in TNFalpha production at 20 ug/ml after 6 to 72 hrs by ELISA; assay type: functional, cell-based; method in brief: as §4
[18] = Cytotoxicity against C57BL/6 mouse BMDM assessed as decrease in cell viability at 20 ug/ml after 6 to 48 hrs by SRB assay; assay type: cell-based; method in brief: as §3
[19] = system: BMDM; experiment: Immunostimulatory activity in C57BL/6 mouse BMDM assessed as increase in IL-6 production at 20 ug/ml after 6 to 72 hrs by ELISA; assay type: functional, cell-based; method in brief: as §4

| SMILES | Activity [1] | Activity [2] | Activity [3] | Activity [4] | Activity [5] | Activity [6] | Activity [7] | Activity [8] | Activity [9] | Activity [10] | Activity [11] | Activity [12] | Activity [13] | Activity [14] | Activity [15] | Activity [16] | Activity [17] | Activity [18] | Activity [19] |
| --- | --- | --- | --- | --- | --- | --- | --- | --- | --- | --- | --- | --- | --- | --- | --- | --- | --- | --- | --- |
| CCCCCCCCCCCCCC(=O)O[C@H](CCCCCCCCCCC)CC(=O)O[C@@H]1[C@@H](NC(=O)C[C@@H](CCCCCCCCCCC)OC(=O)CCCCCCCCCCC)[C@H](OC[C@H]2OC(O)[C@H](NC(=O)C[C@@H](CCCCCCCCCCC)OC(=O)C[C@H](O)CCCCCCCCCCCCC)[C@@H](O)[C@@H]2O)O[C@H](CO)[C@H]1OP(=O)(O)O (some centres not stated) | Active | inactive | Active | Active | Active | Active | Active | – | – | – | – | – | – | – | – | – | – | – | – |
| CCCCCCCCCCCCCC(=O)O[C@H](CCCCCCCCCCC)CC(=O)O[C@@H]1[C@@H](NC(=O)C[C@@H](CCCCCCCCCCC)OC(=O)CCCCCCCCCCC)[C@H](OC[C@H]2OC(O)[C@H](NC(=O)C[C@H](O)CCCCCCCCCCC)[C@@H](OC(=O)C[C@H](O)CCCCCCCCCCC)[C@@H]2O)O[C@H](C(=O)NCCCCCCN=[N+]=[N-])[C@H]1OP(=O)(O)O (some centres not stated) | inactive | inactive | inactive | Active | Active | inactive | inactive | Non-Toxic | inactive | inactive | inactive | Active | inactive | inactive | inactive | inactive | – | – | – |
| C#CCCCCNC(=O)[C@H]1O[C@@H](OC[C@H]2OC(O)[C@H](NC(=O)C[C@H](O)CCCCCCCCCCC)[C@@H](OC(=O)C[C@H](O)CCCCCCCCCCC)[C@@H]2O)[C@H](NC(=O)C[C@@H](CCCCCCCCCCC)OC(=O)CCCCCCCCCCC)[C@@H](OC(=O)C[C@@H](CCCCCCCCCCC)OC(=O)CCCCCCCCCCCCC)[C@@H]1OP(=O)(O)O (some centres not stated) | inactive | inactive | inactive | Active | Active | inactive | inactive | Non-Toxic | inactive | inactive | inactive | Active | inactive | inactive | inactive | inactive | Active | Toxic | Active |
